# Active and inactive are the calls of the source. The calls are words filed in the database; no cut-off is given here.
# Legend:
# [1] = Antiproliferative activity against human WHCO1 cells after 48 hrs by MTT assay; assay type: functional, cell-based; details: WHCO1, 48 h
# Procedure, shortened: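 WHCO1 cells (oesophageal SCC line) kept in DMEM with 10% FBS, no antibiotics, 37 °C, 5% CO2. Seeded 2 × 10^3 cells/well, dosed next day at 0.5–200 µM in 0.1% DMSO final; DMSO-only controls. After 48 h, MTT added for 4 h, then SLS/HCl overnight, A595 read. IC50 from variable-slope sigmoidal fit; mean ± SD of three independent determinations.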
# WHCO1 [2] = test: Growth inhibition of human WHCO1 cells at 113 uM after 6 days by Roche xCelligence method; assay type: functional, cell-based
# Procedure, shortened: (§1)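 Real-time impedance (xCelligence) of WHCO1 cells seeded at 5000/well. Compound added 24 h after plating in 0.1% DMSO at 34, 100 or 113 µM; DMSO-only controls. Growth then tracked continuously for a further six days. Each curve is the average of three replicates.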
# WHCO1 [3] = test: Growth inhibition of human WHCO1 cells at 34 uM after 6 days by Roche xCelligence method; assay type: functional, cell-based; procedure, shortened: as §1
# [4] = Induction of cell cycle arrest in human WHCO1 cells assessed as G2/M phase cells at 10 uM after 16 hrs by flow cytometry (reference value: 25.5 +/- 3.7%); assay type: functional
# [5] = Induction of cell cycle arrest in human WHCO1 cells assessed as G0/G1 phase cells at 10 uM after 16 hrs by flow cytometry (reference value: 29.2 +/- 5.2%); assay type: functional
# [6] = Induction of cell cycle arrest in human WHCO1 cells assessed as S phase cells at 10 uM after 16 hrs by flow cytometry (reference value: 45.3 +/- 1.9%); assay type: functional
# [7] = Ratio of Z-ajeone IC50 to compound IC50 for human WHCO1 cells; assay type: functional
# [8] = Induction of apoptosis in human WHCO1 cells assessed as caspase 3 activation using Ac-DEVD-AFC as substrate at 25 uM after 24 hrs by fluorimetry relative to control; assay type: functional
# Procedure, shortened: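 WHCO1 cells (1.8 × 10^6) seeded in triplicate and dosed next day at 25 µM with 0.1% DMSO for 24 h. Controls received medium or 0.1% DMSO. Lysates captured on anti-caspase-3 coated wells for 1 h at 37 °C, then fluorogenic substrate added. Fluorescence (ex 390/em 505 nm) read at 0 and 120 min at 37 °C; activity is the ΔFU.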
# WHCO1 [9] = test: Induction of apoptosis in human WHCO1 cells at 10 uM after 16 hrs by Roche cell death ELISA method; assay type: functional, cell-based
# Procedure, shortened: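 Quadruplicate wells of 5 × 10^3 WHCO1 cells dosed next day at 10 µM in 0.1% DMSO for 16 h; DMSO-only controls. Cytoplasmic fraction assayed for histone-associated DNA fragments by sandwich ELISA (anti-histone-biotin/anti-DNA-POD, 2 h at room temperature, ABTS 15 min). Absorbance read at 405 and 495 nm.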
# WHCO1 [10] = test: Growth inhibition of human WHCO1 cells at 10 uM up to 5 days by Roche xCelligence method; assay type: functional, cell-based
# Procedure, shortened: (§2)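 xCelligence impedance monitoring of WHCO1 growth: 2500 cells/well, treated 24 h after plating with 10 µM compound in 0.1% DMSO. DMSO-only controls. Growth followed continuously as impedance; the system records for up to seven days.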
# WHCO1 [11] = test: Growth inhibition of human WHCO1 cells at 100 uM after 6 days by Roche xCelligence method; assay type: functional, cell-based; procedure, shortened: as §1
# WHCO1 [12] = test: Growth inhibition of human WHCO1 cells at 10 uM up to 2 days by Roche xCelligence method; assay type: functional, cell-based; details: in the assay text read “up to 5 days” for “up to 2 days”; procedure, shortened: as §2
Compound,IC50 [1] [µM],also measured
CCCSS/C=C\C[S+]([O-])CCC (stereo not drawn),18,
C=CCSS/C=C/C[S+]([O-])CCCN1C(=O)c2ccccc2C1=O (stereo not drawn),68,
COc1ccc(CSC=CCSCc2ccc(OC)cc2)cc1,> 200,growth inhibition (GI) (WHCO1 [2]): inactive
COc1ccc(CSSCCC[S+]([O-])Cc2ccc(OC)cc2)cc1 (stereo not drawn),16,growth inhibition (GI) (WHCO1 [3]): Active
COc1ccc(CS/C=C\C[S+]([O-])Cc2ccc(OC)cc2)cc1 (stereo not drawn),> 200,growth inhibition (GI) (WHCO1 [3]): inactive; Activity [4]: 17.4%; Activity [5]: 19.5%; Activity [6]: 63.1%
C=CCSS/C=C/C[S+]([O-])CCCOCc1ccc(OC)cc1 (stereo not drawn),18,
COc1ccc(CSSC=CC[S+]([O-])Cc2ccc(OC)cc2)cc1 (stereo not drawn),2.1,Ratio IC50 [7]: 12; fold change (FC) [8]: 3; Activity (WHCO1 [9]): Active; Activity [4]: 78.6%; Activity [5]: 8.03%; growth inhibition (GI) (WHCO1 [10]): Active; Activity [6]: 13.5%; growth inhibition (GI) (WHCO1 [11]): Active
CCC[S+]([O-])C/C=C\SSC (stereo not drawn),26,
C=CCSS/C=C/C[S+]([O-])CCC (stereo not drawn),37,
C=CCSS/C=C\C[S+]([O-])CCCN1C(=O)c2ccccc2C1=O (stereo not drawn),33,
COc1ccc(CSCCCSSCc2ccc(OC)cc2)cc1,> 200,growth inhibition (GI) (WHCO1 [2]): inactive
C=CCSS/C=C/C[S+]([O-])CC=C (stereo not drawn) [AJOENE],39,growth inhibition (GI) (WHCO1 [12]): inactive
COc1ccc(C[S+]([O-])CC=CSSCc2ccccc2)cc1 (mixture of isomers),3.1,
CCCSS/C=C/C[S+]([O-])CCC (stereo not drawn),24,
COc1ccc(C[S+]([O-])CC=CSSCc2ccc(F)cc2)cc1 (mixture of isomers),16,
COc1ccc(CS/C=C/C[S+]([O-])Cc2ccc(OC)cc2)cc1 (stereo not drawn),> 200,growth inhibition (GI) (WHCO1 [3]): inactive; Activity [4]: 11.4%; Activity [5]: 21.5%; Activity [6]: 67%
C=CCSSC=CC[S+]([O-])C(C)(C)C (mixture of isomers),23,
C=CCSS/C=C\C[S+]([O-])CC=C (stereo not drawn) [(Z)-Ajoene],25,growth inhibition (GI) (WHCO1 [12]): inactive
C=CCSS/C=C/C[S+]([O-])CCCO (stereo not drawn),27,
O=c1[nH]cc(F)c(=O)[nH]1 [FLUOROURACIL],7.9,
CCC[S+]([O-])C/C=C/SSC (stereo not drawn),28,
C=CCSS/C=C\C[S+]([O-])CCC (stereo not drawn),23,
C=CCSS/C=C\C[S+]([O-])CCCOCc1ccc(OC)cc1 (stereo not drawn),21,
C=CCSSC=CC[S+]([O-])Cc1ccc(OC)cc1 (mixture of isomers),7.4,
C=CCSSC=CC[S+]([O-])Cc1ccccc1 (mixture of isomers),8.9,
C=CCSS/C=C\C[S+]([O-])CCCO (stereo not drawn),38,
COc1ccc(CSCC=CSSCc2ccc(OC)cc2)cc1,0.7,Activity (WHCO1 [9]): Active; growth inhibition (GI) (WHCO1 [3]): Active; Activity [4]: 74.4%; Activity [5]: 9.73%; Activity [6]: 15.9%

# Reference: ChEMBL document CHEMBL1949537, “Structure-activity studies on the anti-proliferation activity of ajoene analogues in WHCO1 oesophageal cancer cells” (Eur J Med Chem, 2012)
